Test results published in ChEMBL document CHEMBL1157586 (Bioorg Med Chem, 2010).
Values after ≈ are worked out from the molar mass of the structure shown. One block for each compound: values may come before it.

Assays:
[1] = molecular target: Cell division cycle 7-related protein kinase (Homo sapiens, UniProt O00311); assay: Inhibition of CDC7 by scintillation proximity assay
[2] = molecular target: CYP3A4 (Homo sapiens, UniProt P08684); assay: Inhibition of human CYP3A4 assessed as residual activity at 10 uM; type: ADME; conditions: read-out: Activity
[3] = Clearance in nu/nu mouse at 10 mg/kg, iv; type: ADME, organism-based; parameters: dose 10 mg/kg, route intravenous; conditions: in vivo
How it was run: (§1)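 Healthy nude mice given 10 mg/kg iv as the hydrochloride salt in 5% dextrose solution. Six mice in total, three per leg (iv and oral). Saphenous-vein blood taken predose and at 0.083, 0.5, 1, 6 and 24 h after iv dosing. Plasma separated by centrifugation (10,000g, 3 min, 4 °C) and stored at -80 °C until analysis.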

[4] = molecular target: ALK tyrosine kinase receptor (Homo sapiens, UniProt Q9UM73); assay: Inhibition of ALK by scintillation proximity assay
[5] = molecular target: Cyclin-dependent kinase 5/CDK5 activator 1 (Homo sapiens, UniProt Q00535); assay: Inhibition of CDK5/p25 by scintillation proximity assay; type: protein-complex assay
[6] = Plasma protein binding in human by HPLC analysis; type: ADME, cell-free; conditions: read-out: PPB (converted)
[7] = molecular target: Fibroblast growth factor receptor 1 (Homo sapiens, UniProt P11362); assay: Inhibition of FGFR1 by scintillation proximity assay
[8] = molecular target: High affinity nerve growth factor receptor (Homo sapiens, UniProt P04629); assay: Inhibition of TRKA
[9] = molecular target: Inhibitor of nuclear factor kappa-B kinase subunit beta (Homo sapiens, UniProt O14920); assay: Inhibition of IKK2 by scintillation proximity assay
[10] = molecular target: Protein kinase C alpha type (Homo sapiens, UniProt P17252); assay: Inhibition of PKCalpha by scintillation proximity assay
[11] = molecular target: Serine/threonine-protein kinase Chk1 (Homo sapiens, UniProt O14757); assay: Inhibition of CHK1 by scintillation proximity assay
[12] = molecular target: Serine/threonine-protein kinase PLK1 (Homo sapiens, UniProt P53350); assay: Inhibition of PLK1
Chain of Serine/threonine-protein kinase PLK1 (P53350 whole entry): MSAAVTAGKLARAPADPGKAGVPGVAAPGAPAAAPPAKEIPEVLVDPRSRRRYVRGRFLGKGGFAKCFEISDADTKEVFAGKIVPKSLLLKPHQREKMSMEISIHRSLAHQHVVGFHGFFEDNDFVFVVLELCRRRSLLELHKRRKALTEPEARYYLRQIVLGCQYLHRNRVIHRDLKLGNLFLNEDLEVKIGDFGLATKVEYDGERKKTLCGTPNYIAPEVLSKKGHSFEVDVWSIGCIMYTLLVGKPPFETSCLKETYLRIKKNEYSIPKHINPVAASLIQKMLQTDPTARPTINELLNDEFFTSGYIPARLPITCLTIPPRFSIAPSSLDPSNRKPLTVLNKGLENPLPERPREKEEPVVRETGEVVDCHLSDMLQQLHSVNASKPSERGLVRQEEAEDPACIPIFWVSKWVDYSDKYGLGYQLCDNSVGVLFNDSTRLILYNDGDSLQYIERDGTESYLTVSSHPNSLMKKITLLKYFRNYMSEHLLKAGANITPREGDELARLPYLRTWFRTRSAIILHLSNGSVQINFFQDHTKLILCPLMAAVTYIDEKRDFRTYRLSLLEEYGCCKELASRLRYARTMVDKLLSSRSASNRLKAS

[13] = molecular target: MAP kinase-activated protein kinase 2 (Homo sapiens, UniProt P49137); assay: Inhibition of MAPKAPK2 by scintillation proximity assay
[14] = molecular target: Cyclin-dependent kinase 4/cyclin D1 (Homo sapiens, UniProt P11802); assay: Inhibition of CDK4/cyclin D1 by scintillation proximity assay; type: protein-complex assay
[15] = Solubility at pH 7; type: physicochemical; conditions: buffer
[16] = Solubility in 5% dextrose solution; type: physicochemical
[17] = AUC in nu/nu mouse at 10 mg/kg, iv; type: ADME, organism-based; parameters: dose 10 mg/kg, route intravenous; conditions: plasma; how it was run: as §1
[18] = molecular target: RAC-alpha serine/threonine-protein kinase (Homo sapiens, UniProt P31749); assay: Inhibition of AKT1
[19] = Volume of distribution at steady state in nu/nu mouse at 10 mg/kg, iv; type: ADME, organism-based; parameters: dose 10 mg/kg, route intravenous; conditions: in vivo, read-out: Vdss
How it was run: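 Healthy nude mice received a single 10 mg/kg iv dose as the hydrochloride salt in 5% dextrose; six mice were used in total across the iv and oral legs. Saphenous-vein blood was drawn predose and at 0.083, 0.5, 1, 6 and 24 h. Samples were spun at 10,000g for 3 min at 4 °C, and plasma was stored at −80 °C until analysis.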

[20] = test system: Mus musculus; assay: Toxicity in BALB/c nu/nu mouse at 10 to 30 mg/kg, iv QD for 10 consecutive days measured post last dose; type: organism-based; parameters: dose 10-30 mg/kg, route intravenous; conditions: in vivo
How it was run: (§2)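 Tumour-bearing nude mice were dosed iv once daily for 10 consecutive days, with compound dissolved in 5% dextrose; vehicle-treated mice served as controls. Doses were 10, 20 and 30 mg/kg in the A2780 model (starting day 8), and 10 and 20 mg/kg in the HCT-116 and BX-PC3 models. Body weight change was compared with controls, and gross autopsy was performed.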

[21] = molecular target: Cyclin-dependent kinase 7/ cyclin H (Homo sapiens, UniProt P50613); assay: Inhibition of CDK7/cyclin H by scintillation proximity assay; type: protein-complex assay
[22] = molecular target: Tyrosine-protein kinase JAK2 (Homo sapiens, UniProt O60674); assay: Inhibition of JAK2 by scintillation proximity assay
Chain of Tyrosine-protein kinase JAK2 (O60674 whole entry): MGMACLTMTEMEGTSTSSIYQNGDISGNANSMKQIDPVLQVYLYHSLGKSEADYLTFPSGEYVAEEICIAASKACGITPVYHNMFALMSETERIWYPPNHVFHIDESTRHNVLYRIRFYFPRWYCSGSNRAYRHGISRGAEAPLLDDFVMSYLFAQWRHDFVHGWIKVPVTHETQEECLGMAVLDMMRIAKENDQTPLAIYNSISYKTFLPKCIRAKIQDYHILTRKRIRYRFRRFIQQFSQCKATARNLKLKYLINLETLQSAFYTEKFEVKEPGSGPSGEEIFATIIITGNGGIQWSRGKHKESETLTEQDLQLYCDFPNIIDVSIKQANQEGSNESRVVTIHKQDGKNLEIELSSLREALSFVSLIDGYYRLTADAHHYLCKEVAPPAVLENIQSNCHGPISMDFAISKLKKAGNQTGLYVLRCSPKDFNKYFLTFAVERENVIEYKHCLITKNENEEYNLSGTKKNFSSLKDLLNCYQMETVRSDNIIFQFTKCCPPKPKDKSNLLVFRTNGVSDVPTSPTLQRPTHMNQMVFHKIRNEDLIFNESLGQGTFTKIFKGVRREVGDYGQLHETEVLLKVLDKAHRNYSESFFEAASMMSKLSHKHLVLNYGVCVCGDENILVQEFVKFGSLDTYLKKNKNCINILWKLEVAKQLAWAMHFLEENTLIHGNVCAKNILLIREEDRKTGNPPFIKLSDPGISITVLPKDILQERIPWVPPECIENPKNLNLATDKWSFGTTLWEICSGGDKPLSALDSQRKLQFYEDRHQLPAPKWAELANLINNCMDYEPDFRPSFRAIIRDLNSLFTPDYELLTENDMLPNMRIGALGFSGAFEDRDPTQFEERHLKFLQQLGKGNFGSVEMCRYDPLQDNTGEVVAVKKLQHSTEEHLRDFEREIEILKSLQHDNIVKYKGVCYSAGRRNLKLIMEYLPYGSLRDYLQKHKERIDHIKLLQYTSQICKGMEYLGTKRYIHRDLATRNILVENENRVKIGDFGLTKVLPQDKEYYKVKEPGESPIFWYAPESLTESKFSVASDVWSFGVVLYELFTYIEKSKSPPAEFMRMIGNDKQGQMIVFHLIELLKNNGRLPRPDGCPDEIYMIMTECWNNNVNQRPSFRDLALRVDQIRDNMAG

[23] = molecular target: Insulin-like growth factor 1 receptor (Homo sapiens, UniProt P08069); assay: Inhibition of IGF1R by scintillation proximity assay
[24] = Half life in nu/nu mouse at 10 mg/kg, iv; type: ADME, organism-based; parameters: dose 10 mg/kg, route intravenous; conditions: in vivo; how it was run: as §1
[25] = molecular target: Serine/threonine-protein kinase Nek6 (Homo sapiens, UniProt Q9HC98); assay: Inhibition of NEK6 by scintillation proximity assay
[26] = molecular target: Mitogen-activated protein kinase 14 (Homo sapiens, UniProt Q16539); assay: Inhibition of p38alpha
[27] = Cmax in nu/nu mouse at 10 mg/kg, iv; type: ADME, organism-based; parameters: dose 10 mg/kg, route intravenous; conditions: in vivo; how it was run: as §1
[28] = molecular target: Aurora kinase A (Homo sapiens, UniProt O14965); assay: Inhibition of Aurora A by scintillation proximity assay
Chain of Aurora kinase A (O14965 whole entry): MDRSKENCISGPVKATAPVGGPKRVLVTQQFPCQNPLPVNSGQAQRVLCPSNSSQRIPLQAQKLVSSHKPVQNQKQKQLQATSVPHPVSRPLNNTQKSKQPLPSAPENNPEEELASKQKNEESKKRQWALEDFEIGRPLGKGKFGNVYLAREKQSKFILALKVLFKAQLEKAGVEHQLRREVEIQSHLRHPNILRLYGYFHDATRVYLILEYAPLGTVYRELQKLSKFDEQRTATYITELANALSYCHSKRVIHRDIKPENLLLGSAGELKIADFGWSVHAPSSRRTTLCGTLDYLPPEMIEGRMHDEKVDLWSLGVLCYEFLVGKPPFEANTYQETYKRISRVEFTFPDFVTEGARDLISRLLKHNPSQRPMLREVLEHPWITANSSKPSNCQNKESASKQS

[29] = molecular target: Cyclin-dependent kinase 1/cyclin B1 (Homo sapiens, UniProt P06493); assay: Inhibition of CDK1/cyclin B; type: protein-complex assay
Chain of Cyclin-dependent kinase 1/cyclin B1 (P06493 whole entry): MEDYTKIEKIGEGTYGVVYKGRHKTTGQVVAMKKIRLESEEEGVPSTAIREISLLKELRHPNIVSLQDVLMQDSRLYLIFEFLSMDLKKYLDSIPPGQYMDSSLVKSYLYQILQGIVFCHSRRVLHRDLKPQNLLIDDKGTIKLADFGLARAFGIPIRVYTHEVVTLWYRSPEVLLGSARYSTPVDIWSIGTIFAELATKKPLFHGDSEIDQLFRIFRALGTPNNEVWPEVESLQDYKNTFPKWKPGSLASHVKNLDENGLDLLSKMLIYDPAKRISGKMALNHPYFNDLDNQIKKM
Chain of Cyclin-dependent kinase 1/cyclin B1 (P14635 whole entry, further chain): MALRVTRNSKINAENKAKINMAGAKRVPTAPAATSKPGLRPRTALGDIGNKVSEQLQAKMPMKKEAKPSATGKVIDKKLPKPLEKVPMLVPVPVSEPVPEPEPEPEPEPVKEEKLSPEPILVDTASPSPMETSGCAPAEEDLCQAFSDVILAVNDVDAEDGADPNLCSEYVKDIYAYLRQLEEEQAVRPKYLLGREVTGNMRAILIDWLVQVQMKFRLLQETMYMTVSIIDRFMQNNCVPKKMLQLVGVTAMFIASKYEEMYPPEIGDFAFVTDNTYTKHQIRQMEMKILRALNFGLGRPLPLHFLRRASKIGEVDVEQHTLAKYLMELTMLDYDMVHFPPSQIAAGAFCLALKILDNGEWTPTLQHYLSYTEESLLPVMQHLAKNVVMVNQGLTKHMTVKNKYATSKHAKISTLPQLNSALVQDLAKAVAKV

[30] = molecular target: Serine/threonine-protein kinase PAK 4 (Homo sapiens, UniProt O96013); assay: Inhibition of PAK4 by scintillation proximity assay
[31] = molecular target: Aurora kinase B (Homo sapiens, UniProt Q96GD4); assay: Inhibition of Aurora B by scintillation proximity assay
Chain of Aurora kinase B (Q96GD4 whole entry): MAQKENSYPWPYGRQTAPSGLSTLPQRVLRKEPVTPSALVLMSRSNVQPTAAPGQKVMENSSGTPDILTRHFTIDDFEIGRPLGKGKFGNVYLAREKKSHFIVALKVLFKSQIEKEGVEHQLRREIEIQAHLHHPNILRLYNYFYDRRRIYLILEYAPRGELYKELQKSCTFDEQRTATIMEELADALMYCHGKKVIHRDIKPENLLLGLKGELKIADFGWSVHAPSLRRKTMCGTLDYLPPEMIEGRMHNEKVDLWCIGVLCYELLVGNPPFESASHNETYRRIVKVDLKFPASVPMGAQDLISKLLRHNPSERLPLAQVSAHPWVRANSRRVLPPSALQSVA

[32] = molecular target: Receptor-type tyrosine-protein kinase FLT3 (Homo sapiens, UniProt P36888); assay: Inhibition of FLT3 by scintillation proximity assay
[33] = test system: Mus musculus; assay: Toxicity in BALB/c nu/nu mouse assessed as body weight reduction at 10 to 30 mg/kg, iv QD for 10 consecutive days measured post last dose; type: organism-based; parameters: dose 10-30 mg/kg, route intravenous; scale not given: the % may be the effect or the level left; conditions: in vivo; how it was run: as §2
[34] = molecular target: Glycogen synthase kinase-3 beta (Homo sapiens, UniProt P49841); assay: Inhibition of GSK3-beta by scintillation proximity assay
Chain of Glycogen synthase kinase-3 beta (P49841 whole entry): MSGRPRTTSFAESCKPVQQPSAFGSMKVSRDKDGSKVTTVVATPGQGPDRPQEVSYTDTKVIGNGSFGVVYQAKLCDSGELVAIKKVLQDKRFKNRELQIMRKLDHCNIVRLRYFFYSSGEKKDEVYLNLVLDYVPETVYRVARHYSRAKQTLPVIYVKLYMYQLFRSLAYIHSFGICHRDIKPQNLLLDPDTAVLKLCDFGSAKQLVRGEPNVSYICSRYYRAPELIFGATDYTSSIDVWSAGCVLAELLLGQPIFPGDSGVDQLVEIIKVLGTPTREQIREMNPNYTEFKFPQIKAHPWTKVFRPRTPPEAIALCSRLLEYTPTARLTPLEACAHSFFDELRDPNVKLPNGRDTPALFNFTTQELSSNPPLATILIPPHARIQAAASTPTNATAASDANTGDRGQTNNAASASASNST

[35] = molecular target: Vascular endothelial growth factor receptor 3 (Homo sapiens, UniProt P35916); assay: Inhibition of VEGFR3 by scintillation proximity assay
[36] = molecular target: cAMP-dependent protein kinase catalytic subunit alpha (Homo sapiens, UniProt P17612); assay: Inhibition of PKAalpha by scintillation proximity assay
[37] = molecular target: Hepatocyte growth factor receptor (Homo sapiens, UniProt P08581)
[38] = molecular target: Mast/stem cell growth factor receptor Kit (Homo sapiens, UniProt P10721); assay: Inhibition of cKit by scintillation proximity assay
[39] = Inhibition of SULU1 by scintillation proximity assay
[40] = Inhibition of NIM by scintillation proximity assay
[41] = molecular target: Cyclin-dependent kinase 2/cyclin A (Homo sapiens, UniProt P24941); assay: Inhibition of human CDK2/cyclin A expressed in Escherichia coli BL21 by scintillation proximity assay
[42] = molecular target: Insulin receptor (Homo sapiens, UniProt P06213); assay: Inhibition of IR by scintillation proximity assay
[43] = test system: A2780; assay: Inhibition of cellular DNA synthesis in human A2780 cells assessed as BrdU incorporation into nuclear DNA at 3 uM after 24 hrs by Hoechst 33342 staining-based microscopic analysis; type: functional; parameters: scale not given: the % may be the effect or the level left
How it was run: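 A2780 human ovarian adenocarcinoma cells were seeded at 25000 cells/cm² in RPMI 1640 pH 7.4 with 10% FBS, 2 mM L-glutamine and penicillin–streptomycin. They were kept at 37 °C in 5% CO₂. After 24 h they were exposed to compound for 24 h. Floating and adherent cells were harvested with trypsin/EDTA, washed in PBS, and split for flow cytometry, immunoblot and BrdU incorporation.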

[44] = molecular target: Serine/threonine-protein kinase PLK2 (Homo sapiens, UniProt Q9NYY3); assay: Inhibition of PLK2 by scintillation proximity assay
[45] = Inhibition of STK2 by scintillation proximity assay
[46] = molecular target: Proto-oncogene tyrosine-protein kinase receptor Ret (Homo sapiens, UniProt P07949); assay: Inhibition of RET by scintillation proximity assay
[47] = test system: A2780; assay: Cell cycle arrest in human A2780 cells assessed as accumulation at G0/G1 phase at 3 uM after 24 hrs by FACS analysis; type: functional
How it was run: (§3)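 A2780 cells (ECACC) seeded at 25000 cells/cm² in RPMI 1640, pH 7.4, with 10% FBS, 2 mM L-glutamine and penicillin–streptomycin, at 37 °C in 5% CO₂. After 24 h, treated for 24 h at 1 and 3 µM. Floating and trypsinised adherent cells pooled, PBS-washed, and DNA content analysed by flow cytometry.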

[48] = molecular target: Cyclin-dependent kinase 2/cyclin E1 (Homo sapiens, UniProt P24941); assay: Inhibition of CDK2/cyclin E by scintillation proximity assay; type: protein-complex assay
[49] = molecular target: Tyrosine-protein kinase ABL1 (Homo sapiens, UniProt P00519); assay: Inhibition of c-ABL by scintillation proximity assay
[50] = Inhibition of CK2 by scintillation proximity assay
[51] = molecular target: Vascular endothelial growth factor receptor 2 (Homo sapiens, UniProt P35968); assay: Inhibition of VEGFR2 by scintillation proximity assay
[52] = test system: A2780; assay: Cell cycle arrest in human A2780 cells assessed as accumulation at G2/M phase at 3 uM after 24 hrs by FACS analysis; type: functional; how it was run: as §3
[53] = Inhibition of PDGFR by scintillation proximity assay
[54] = molecular target: Mitogen-activated protein kinase 1 (Homo sapiens, UniProt P28482); assay: Inhibition of ERK2
[55] = test system: A2780; assay: Cell cycle arrest in human A2780 cells assessed as accumulation at S phase at 3 uM after 24 hrs by FACS analysis; type: functional; how it was run: as §3
[56] = test system: A2780; assay: Antiproliferative activity against human A2780 cells after 72 hrs by CellTiter-Glo luminescence assay; conditions: A2780, 72 h

Chain of Cell division cycle 7-related protein kinase (O00311 whole entry): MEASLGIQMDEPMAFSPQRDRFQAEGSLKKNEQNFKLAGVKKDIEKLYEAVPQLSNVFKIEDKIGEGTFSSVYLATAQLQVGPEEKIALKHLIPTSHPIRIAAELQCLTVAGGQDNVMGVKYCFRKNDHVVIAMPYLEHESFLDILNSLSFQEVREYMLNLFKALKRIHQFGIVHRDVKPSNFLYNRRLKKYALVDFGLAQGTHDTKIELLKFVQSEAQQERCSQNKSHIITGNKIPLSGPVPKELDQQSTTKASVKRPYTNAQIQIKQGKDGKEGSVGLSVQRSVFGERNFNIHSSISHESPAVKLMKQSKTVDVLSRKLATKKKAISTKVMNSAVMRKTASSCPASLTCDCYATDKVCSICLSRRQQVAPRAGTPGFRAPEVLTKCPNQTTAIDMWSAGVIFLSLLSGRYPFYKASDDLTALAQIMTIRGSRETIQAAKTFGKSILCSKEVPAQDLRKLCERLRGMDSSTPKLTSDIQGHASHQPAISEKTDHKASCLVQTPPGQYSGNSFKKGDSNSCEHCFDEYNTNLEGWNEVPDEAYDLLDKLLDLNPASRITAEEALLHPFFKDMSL

IC50 [1]: > 10 µM
activity at 10 µM [2]: 91%
clearance [3]: 23.9 mL/min/kg
IC50 [4]: > 10 µM
IC50 [5]: 0.005 µM
fraction unbound [6]: 0.46
IC50 [7]: > 10 µM
IC50 [8]: > 10 µM
IC50 [9]: > 10 µM
IC50 [10]: > 10 µM
IC50 [11]: > 10 µM
IC50 [12]: > 10 µM
IC50 [13]: > 10 µM
IC50 [14]: 0.062 µM
solubility [15]: > 225 µM
solubility [16]: 10000 µg/mL (≈ 27.7 mM)
AUC [17]: 19.2 µM·h
IC50 [18]: > 10 µM
Vd [19]: 1.36 L/kg
IC50 [21]: 0.01 µM
IC50 [22]: > 10 µM
IC50 [23]: > 10 µM
half-life [24]: 4.1 h
IC50 [25]: > 10 µM
IC50 [26]: > 10 µM
Cmax [27]: 36.5 µM
IC50 [28]: > 10 µM
IC50 [29]: 0.06 µM
IC50 [30]: > 10 µM
IC50 [31]: > 10 µM
IC50 [32]: > 10 µM
IC50 [34]: 0.079 µM
IC50 [35]: > 10 µM
IC50 [36]: > 10 µM
SMILES: CC(C)CC(=O)Nc1[nH]nc2c1CN(C(=O)C1CCN(C)CC1)C2(C)C [PHA-793887]
Activity [20]: Non-toxic
Activity [33]: < 10%

IC50 [1]: > 10 µM
IC50 [4]: > 10 µM
IC50 [37]: > 10 µM
IC50 [5]: 0.14 µM
IC50 [7]: > 10 µM
IC50 [9]: > 10 µM
IC50 [10]: > 10 µM
IC50 [11]: > 10 µM
IC50 [12]: > 10 µM
IC50 [13]: > 10 µM
IC50 [38]: > 10 µM
IC50 [39]: > 10 µM
solubility [15]: 186 µM (≈ 70 µg/mL)
IC50 [40]: > 10 µM
IC50 [41]: 0.06 µM
solubility [16]: 3400 µg/mL (≈ 9.03 mM)
IC50 [42]: > 10 µM
IC50 [18]: > 10 µM
IC50 [44]: > 10 µM
IC50 [45]: > 10 µM
IC50 [46]: > 10 µM
IC50 [22]: > 10 µM
IC50 [23]: > 10 µM
IC50 [48]: 0.09 µM
IC50 [49]: > 10 µM
IC50 [50]: > 10 µM
IC50 [51]: > 10 µM
IC50 [25]: > 10 µM
IC50 [26]: > 10 µM
IC50 [28]: > 10 µM
IC50 [29]: 0.45 µM
IC50 [30]: > 10 µM
IC50 [31]: > 10 µM
IC50 [32]: > 10 µM
IC50 [53]: > 10 µM
IC50 [54]: > 10 µM
IC50 [34]: 3.63 µM
IC50 [35]: > 10 µM
IC50 [56]: 0.31 µM
IC50 [36]: > 10 µM
SMILES: CC(C)(C)C(=O)N1Cc2c(NC(=O)c3cc(F)cc(F)c3)n[nH]c2C1(C)C
Activity [43]: -96%
Activity [47]: 22%
Activity [52]: 26%
Activity [55]: -52%
